Assay results gathered from unrelated publications.
Compare with care: the assays were run in different laboratories.
Target: MAP/microtubule affinity-regulating kinase 4 (MARK4, Homo sapiens, UniProt Q96L34)
Sequence (Q96L34 1-752, as in one of the studies): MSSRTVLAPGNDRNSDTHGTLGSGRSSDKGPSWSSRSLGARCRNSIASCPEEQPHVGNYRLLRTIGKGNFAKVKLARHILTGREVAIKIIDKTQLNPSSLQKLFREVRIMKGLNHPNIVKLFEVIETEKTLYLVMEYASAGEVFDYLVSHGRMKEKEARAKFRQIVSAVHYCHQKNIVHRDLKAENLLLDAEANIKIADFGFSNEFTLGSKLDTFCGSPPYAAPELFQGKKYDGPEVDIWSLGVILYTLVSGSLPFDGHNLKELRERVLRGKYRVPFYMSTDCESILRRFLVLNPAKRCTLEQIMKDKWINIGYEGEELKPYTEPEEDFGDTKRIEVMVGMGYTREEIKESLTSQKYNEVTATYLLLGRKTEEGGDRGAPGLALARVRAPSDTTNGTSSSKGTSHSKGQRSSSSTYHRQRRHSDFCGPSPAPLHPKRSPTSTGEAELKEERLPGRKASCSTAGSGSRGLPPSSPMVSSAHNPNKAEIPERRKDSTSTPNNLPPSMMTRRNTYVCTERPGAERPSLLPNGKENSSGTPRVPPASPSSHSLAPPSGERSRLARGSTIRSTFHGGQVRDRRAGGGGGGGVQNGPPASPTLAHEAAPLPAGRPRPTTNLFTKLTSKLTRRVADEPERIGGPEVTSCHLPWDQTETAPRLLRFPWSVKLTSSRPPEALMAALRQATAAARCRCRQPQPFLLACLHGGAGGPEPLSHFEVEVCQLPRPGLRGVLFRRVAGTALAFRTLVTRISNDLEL

`Cn1cc(-c2cccc(N3CCc4c(sc5c4CC(C)(C)C5)C3=O)c2CO)cc(Nc2ccncn2)c1=O` has an inhibition of 3% (enzyme activity, inhibitor; 1 µM).
`COc1cc(Nc2ncc(F)c(Nc3ccc4c(n3)NC(=O)C(C)(C)O4)n2)cc(OC)c1OC` has an inhibition of 99% (binding, competition with immobilised ligand; 10 µM).
With `CC(C)(C)c1cc(C=C(C#N)C#N)cc(Br)c1O` the remaining activity was 103% (enzyme activity, inhibitor; 0.5 µM).
`Cn1cncc1[C@@](O)(COc1ccc(C#N)cc1-c1ccc(OC(F)(F)F)cc1)c1ccc(C#N)cc1` gave a remaining binding of 100% (cell-free assay, competition with immobilised ligand; 1 µM).
The remaining binding of `Cc1nn(C)cc1-c1nc2c(N3CCN(Cc4ccc(Cl)cc4)CC3)c(Cl)cnc2[nH]1` is reported as 29% (binding, competition with immobilised ligand; 1 µM).
`O=c1[nH]c2ccccc2n1C1CCN(Cc2ccc(-c3[nH]c4cc5ncnc5cc4nc3-c3ccccc3)cc2)CC1` gave a remaining signal of 102% (cell-free assay; 0.5 µM).
`Nc1ncc(-c2nc(N3CCOCC3)nc(N3CCOCC3)n2)c(C(F)F)n1` gave a remaining binding of 90% (binding, competition with immobilised ligand; 10 µM).
For `Cn1cc(-c2cc(F)cc(N3CCn4c(cc5c4CCCC5)C3=O)c2CO)cc(Nc2ccc(N3CCN(C4COC4)CC3)cn2)c1=O`, the inhibition was 9% (enzyme activity, inhibitor; 0.1 µM).
For `COc1ncccc1-c1cnn2ccc(N3CCN(C(=O)OC(C)C)CC3)nc12`, the remaining binding was 100% (binding, competition with immobilised ligand; 1 µM).
